Data taken from ChEMBL document CHEMBL2046385, “Palau'amine and related oroidin alkaloids dibromophakellin and dibromophakellstatin inhibit the human 20S proteasome” (J Nat Prod, 2012).
Calls of active or inactive are those of the source. No cut-off for these calls is given here. Peptide text beside a SMILES is read from it. * marks the point of attachment. Cbz = O=C(OCc1ccccc1)*

Experiments:
[1] = Inhibition of caspase-like of purified human 20S proteasome using Z-LLE-AMC as substrate after 30 mins by fluorescence assay
How it was run: (§1)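 Purified human 20S core at 1 nM in 50 mM Tris-HCl pH 7.5 with 0.03% SDS, 37 °C. Fluorogenic substrate was used at its Km. Released AMC was read at ex 380/em 460 nm every minute for 30 min. The maximal (linear) rate was used to derive IC50. Each value is the mean of three or more independent experiments.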

[2] = Inhibition of chymotryptic-like of purified human 20S proteasome using Suc-LLVY-AMC as substrate after 30 mins by fluorescence assay; how it was run: as §1
[3] = Inhibition of chymotryptic-like of purified human 20S immunoproteasome
[4] = Inhibition of tryptic-like of purified human 20S proteasome using Boc-LRR-AMC as substrate after 30 mins by fluorescence assay; how it was run: as §1
Homo sapiens [5] = species: Homo sapiens; test: Reversible inhibition of chymotryptic-like of purified human 20S proteasome assessed as Suc-LLVY-AMC substrate at 1 uM measured after drug washout
How it was run: (§2)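 Washout assay. Human 20S proteasome (1 nM) was exposed to vehicle or inhibitor (1 or 10 μM), then assayed for CT-L activity with Suc-LLVY-AMC as in the main assay. The mixture was washed through a 10K centrifugal filter with 500 volumes of reaction buffer. Retentate CT-L activity was compared with the prewash activity.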

Homo sapiens [6] = species: Homo sapiens; test: Irreversible inhibition of chymotryptic-like of purified human 20S proteasome assessed as Suc-LLVY-AMC substrate at 1 uM measured after drug washout; how it was run: as §2
HeLa [7] = test: Inhibition of 26S proteasome-mediated IkappaBalpha proteasomal degradation in TNFalpha-stimulated human HeLa cells at 1 uM treated 30 mins before TNFalpha challenge measured after 30 mins using DAPI staining by confocal microscopy analysis; format: cell-based
How it was run: (§3)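 HeLa cells on coverslips in MEM with 10% FBS were pretreated 30 min with 1 μM compound or 0.1% DMSO vehicle, then given 20 ng/mL TNFα for 30 min or left unstimulated. Fixed in paraformaldehyde, permeabilized with Triton, blocked in BSA/Tween. Mouse anti-IκBα (L35A5) 1:250 overnight at 4 °C, then Alexa-labelled secondary; DAPI counterstain. Confocal imaging with quantified IκBα fluorescence intensity; p-value versus vehicle/TNFα.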

Homo sapiens [8] = species: Homo sapiens; test: Irreversible inhibition of chymotryptic-like of purified human 20S proteasome assessed as Suc-LLVY-AMC substrate at 0.5 to 1 uM
How it was run: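 Suc-LLVY-AMC 50 μM (Km). AMC fluorescence λex 380/λem 440. Vmax taken from linear portions and plotted against [E]. An irreversible inhibitor intersects the horizontal axis rather than passing through the origin.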

HeLa [9] = test: Inhibition of 20S proteasome in TNFalpha-stimulated human HeLa cells assessed as accumulation of ubiquitinylated cellular proteins at 1 uM after 2 hrs using DAPI staining by DIC image analysis; format: cell-based
How it was run: (§4)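 HeLa cells grown on glass coverslips in MEM with 10% FBS and penicillin/streptomycin. Treated 2 h with 1.0 μM compound or 0.1% DMSO vehicle, TNFα 20 ng/mL stimulation for 2 h. Fixed in 4% paraformaldehyde, permeabilized with 0.5% Triton, blocked in 5% BSA/0.05% Tween-20. […] anti-ubiquitin (P4D1) 1:250 overnight at 4 °C, then Alexa546 secondary; DAPI nuclear stain. DIC and confocal imaging, with quantification of ubiquitin fluorescence intensity.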

HeLa [10] = test: Inhibition of 26S proteasome-mediated IkappaBalpha proteasomal degradation in human HeLa cells at 1 uM after 30 mins using DAPI staining by confocal microscopy analysis; format: cell-based; how it was run: as §3
Homo sapiens [11] = species: Homo sapiens; test: Irreversible inhibition of chymotryptic-like of purified human 20S proteasome assessed as Suc-LLVY-AMC substrate at 10 to 50 uM measured after drug washout
HeLa [12] = test: Inhibition of 20S proteasome in TNFalpha-stimulated human HeLa cells assessed as accumulation of ubiquitinylated cellular proteins at 1 uM after 2 hrs using DAPI staining by fluorescence confocal microscopic analysis; format: cell-based; how it was run: as §4
Homo sapiens [13] = species: Homo sapiens; test: Reversible inhibition of purified human 20S proteasome at pH >7.5
How it was run: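 Compound preincubated in assay buffer (50 mM Tris-HCl, 0.03% SDS) at pH 7.5 or 8.0 for varying times before enzyme addition. Residual inhibition of 1 nM purified human 20S proteasome then read by fluorogenic AMC release at 37 °C over 30 min.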

Structure (SMILES) | IC50 [1] [µM] | IC50 [2] [µM] | IC50 [3] [µM] | IC50 [4] [µM] | further results
O=c1c2cc(Br)c(Br)n2cc2n1CCC2 | > 100 | > 100 | > 100 | > 100 | 
NC[C@@H]1[C@H]2CN3C(=O)c4cccn4[C@@H]4NC(N)=N[C@@]43[C@@H]2[C@]2(N=C(N)N[C@H]2O)[C@H]1Cl (racemic) | 3 | 5.5 | 4 | > 100 | 
CC(C)C[C@@H](C=O)NC(=O)[C@H](CC(C)C)NC(=O)[C@H](CC(C)C)NC(=O)OCc1ccccc1 (Cbz-Leu-Leu-Leu-aldehyde) |  |  |  |  | inhibition (Homo sapiens [5]): Active
CC[C@H](C)[C@H](NC(=O)[C@H]([C@@H](C)CC)N(C)C(C)=O)C(=O)N[C@H](C(=O)N[C@@H](CC(C)C)C(=O)[C@@]1(C)CO1)[C@@H](C)O |  |  |  |  | inhibition (Homo sapiens [6]): Active
O=C1N[C@H]2n3c(cc(Br)c3Br)C(=O)N3CCC[C@]23N1 (racemic) [DIBROMOPHAKELLSTATIN] | 16.1 | 11.9 | 6.2 | > 100 | 
NC[C@@H]1[C@H]2CN3C(=O)c4cccn4[C@@H]4NC(N)=N[C@@]43[C@@H]2[C@]2(N=C(N)N[C@H]2O)[C@H]1Cl [listing 1 of 2 here] | 1.6 | 2.5 | 2.3 |  | 
NC1=N[C@]23CCCN2C(=O)c2cc(Br)c(Br)n2[C@@H]3N1 (racemic) [DIBROMOPHAKELLIN] | 27.1 | 25.3 | 18.7 | > 100 | 
NC[C@@H]1[C@H]2CN3C(=O)c4cccn4[C@@H]4NC(N)=N[C@@]43[C@@H]2[C@]2(N=C(N)N[C@H]2O)[C@H]1Cl [listing 2 of 2 here] |  |  |  |  | inhibition (HeLa [7]): Active; inhibition (Homo sapiens [8]): Active; inhibition (HeLa [9]): Active; inhibition (HeLa [10]): Active; inhibition (Homo sapiens [11]): Active; inhibition (HeLa [12]): Active; inhibition (Homo sapiens [13]): Active
